Results: ChEMBL document CHEMBL2146474, “Synthesis and evaluation of the anti-proliferative and NF-κB activities of a library of simplified tylophorine analogs” (Bioorg Med Chem, 2012)
Active and inactive are the calls of the source. The rule behind the calls is not given here.

Assays:
[1] = test system: MCF7; test: Cytotoxicity against human MCF7 cells assessed as growth inhibition at 5 uM after 72 hrs by alamar blue assay; format: functional; details: for inhibition of growth at 5 µM: MCF7, 72 h, read-out: GI
[2] = test system: DU-145; test: Growth inhibition in human DU145 cells after 72 hrs by alamar blue assay; format: functional; details: DU-145, 72 h
Summary of the method: (§1)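 Cells harvested from exponential-phase culture and resuspended at 10⁵ cells/mL in growth medium with 10% FBS (RPMI1640, EMEM or DMEM; the DMEM also held penicillin, streptomycin and hygromycin), seeded in 96-well plates. Compounds from 10 mM DMSO stocks added in fresh medium across varying concentrations. Cultures grown a further 72 h, then alamarBlue added as read-out.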

[3] = test system: A549; test: Growth inhibition in human A549 cells after 72 hrs by alamar blue assay; format: functional; details: A549, 72 h; summary of the method: as §1
[4] = test system: MCF7; test: Growth inhibition in human MCF7 cells after 72 hrs by alamar blue assay; format: functional; details: MCF7, 72 h
Summary of the method: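 MCF-7 cells from exponential-phase culture re-suspended in RPMI1640 with 10% FBS, adjusted to 10⁵ cells/mL and plated in 96-well plates. Compounds from 10 mM DMSO stocks were added in fresh medium across varying concentrations. Cells were grown a further 72 h, then alamarBlue was added as read-out.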

[5] = Inhibition of TNFalpha-induced NF-kappaB activation in human A549 cells after 30 mins by luciferase reporter gene assay; format: cell-based; details: A549, 0.5 h
Summary of the method: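 A549/NF-κB-luc reporter cells trypsinized, seeded at 5000 cells/well and left 24 h to attach. Compound in complete growth medium added 30 min before TNF-α (1:667 dilution in 1× PBS). After a further 7 h, Bright-Glo luciferin reagent added and luciferase activity read 2 min later.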

SMILES | growth inhibition (GI) [1] | GI50 [4] | other results
COc1cc2c3c(c4cc(OC)c(OC)cc4c2cc1OC)CN(Cc1ccccc1O)CC3 | Active | – | –
COc1cc2c3c(c4cc(OC)c(OC)cc4c2cc1OC)CN1CCCC1C3 (racemic) [(+/-)-TYLOPHORINE] | – | 42 nM | GI50 [2]: 71 nM; GI50 [3]: 45 nM; IC50 [5]: 30 nM
COc1cc2c3c(c4cc(OC)c(OC)cc4c2cc1OC)CNCC3 | – | – | inhibition of growth at 5 µM [1]: 50%
COc1cc2c3c(c4cc(OC)c(OC)cc4c2cc1OC)CN(Cc1ccccc1)CC3 | inactive | – | –
COc1cc2c3c(c4cc(OC)c(OC)cc4c2cc1OC)CN(Cc1cc(C)on1)CC3 | Active | – | –
COc1ccc(CN2CCc3c(c4cc(OC)c(OC)cc4c4cc(OC)c(OC)cc34)C2)cc1 | Active | – | –
COc1cc2c3c(c4cc(OC)c(OC)cc4c2cc1OC)CN(Cc1ccc([N+](=O)[O-])cc1)CC3 | Active | – | –
COc1cc2c3c(c4cc(OC)c(OC)cc4c2cc1OC)CN(Cc1c(OC)cccc1OC)CC3 | inactive | – | –
COc1cc2c3c(c4cc(OC)c(OC)cc4c2cc1OC)CN1CCC[C@H]1C3 [(S)-TYLOPHORINE] | – | 42 nM | –
COc1cc2c3c(c4cc(OC)c(OC)cc4c2cc1OC)CN(C)CC3 | – | – | inhibition of growth at 5 µM [1]: 50%
COc1cc2c3c(c4cc(OC)c(OC)cc4c2cc1OC)CN(CCN)CC3 | inactive | – | –
COc1ccccc1CN1CCc2c(c3cc(OC)c(OC)cc3c3cc(OC)c(OC)cc23)C1 | – | 600 nM | GI50 [2]: 1500 nM; GI50 [3]: 1600 nM; IC50 [5]: 15000 nM; inhibition of growth at 5 µM [1]: 90%
COc1cc2c3c(c4cc(OC)c(OC)cc4c2cc1OC)CN(Cc1ccc(CO)o1)CC3 | Active | – | –
COc1cc2c3c(c4cc(OC)c(OC)cc4c2cc1OC)CN1CCC[C@@H]1C3 [TYLOPHORINE] | – | 32 nM | –
COc1cc2c3c(c4cc(OC)c(OC)cc4c2cc1OC)CN(Cc1cccc(OC)c1O)CC3 | Active | 3000 nM | GI50 [2]: 2100 nM; GI50 [3]: 2100 nM; IC50 [5]: 18900 nM
